Assay results collected from several papers.
Lines come from different studies, so protocols differ.
Target: Serine/threonine-protein kinase PAK 2 (PAK2, Homo sapiens, UniProt Q13177)

COc1cnc(Nc2cccc(S(N)(=O)=O)c2)nc1N1CCN(c2ccccc2)CC1 — remaining binding (binding, competition with immobilised ligand; 1 µM): 100%
Cc1c(C(=O)O)cc(-c2ccc(C3CCNCC3)cc2)c2ccc(-c3ccc(C(F)(F)F)cc3)cc12 — remaining binding (cell-free assay, competition with immobilised ligand; 1 µM): 100%
c1cncc(-c2cccc(Nc3nccc(NC4CCCCC4)n3)c2)c1 — remaining binding (binding, competition with immobilised ligand; 10 µM): 56%
CN(C)c1ncc(F)c(-c2cnn3ncccc23)n1 — remaining binding (binding; 1 µM): 89%
O=C(NCCCN1CCOCC1)c1ccc(Nc2nccc(-c3cc4ccccc4s3)n2)cc1 — remaining binding (binding, competition with immobilised ligand; 1 µM): 100%
CCS(=O)(=O)c1cc2cc(C[C@@](O)(CC(C)(C)c3ccc(F)cc3C(N)=O)C(F)(F)F)[nH]c2cn1 — remaining binding (cell-free assay, competition with immobilised ligand; 1 µM): 94%
C[C@@H]1CCN(c2nccc(-c3cnn4ncccc34)n2)C1 — remaining binding (binding; 1 µM): 99%
C[C@@H](c1ccc(-n2cnc3c(N)ncnc32)cc1)N1CCc2nn(C)c(Cc3ccccc3)c2C1=O — remaining binding (binding, competition with immobilised ligand; 0.1 µM): 61%
C[C@@H]1CN(c2ccc3ncc(-c4ccc5[nH]nc(C6CC6)c5c4)n3n2)C[C@H](C)O1 — remaining binding (binding, competition with immobilised ligand; 50 nM): 76%
CNC(=O)c1ccc(Nc2ncc(C(F)(F)F)c(NCc3nccnc3N(C)S(C)(=O)=O)n2)cc1 — remaining binding (cell-free assay, competition with immobilised ligand; 0.1 µM): 72%
CN(C)c1nccc(-c2cnc3ncccn23)n1 — remaining binding (binding; 1 µM): 100%
O=C(c1ccc(Nc2ncc(Cl)c(-c3ccc(Cl)s3)n2)cc1)N1CCC(N2CCCC2)CC1 — remaining binding (binding, competition with immobilised ligand; 1 µM): 49%
CN(C)CC#Cc1ccc(OCCCc2sc(N3CCc4cccc(C(=O)Nc5nc6ccccc6s5)c4C3)nc2C(=O)O)c(F)c1 — remaining binding (cell-free assay, competition with immobilised ligand; 1 µM): 93%
O=C(c1ccc(Nc2ncc(Cl)c(-c3cc4ccccc4s3)n2)cc1)N1CCC(N2CCCC2)CC1 — remaining binding (binding, competition with immobilised ligand; 1 µM): 59%
CN(C(=O)c1ccccc1)c1cc(N(C)c2ccc3c(c2)CCc2ccc(C(=O)NCCN4CCOCC4)cc2C3=O)ccc1F — remaining binding (cell-free assay, competition with immobilised ligand; 1 µM): 63%
COc1ccnn2ncc(-c3ccnc(N(C)C)n3)c12 — remaining binding (binding; 1 µM): 78%
Nc1ncc2c(n1)-c1c([nH]c3ccc(C#CC4CC4)cc13)CCCC2 — remaining binding (binding, competition with immobilised ligand; 1 µM): 33%
N[C@@H]1CCN(c2nccc(-c3cnn4ncccc34)n2)C1 — remaining binding (binding; 1 µM): 100%
CCC(=O)N[C@H]1CC[C@@H](C(=O)N(C)c2ccc(-c3nc4ccccc4o3)cc2)C1 — remaining binding (cell-free assay, competition with immobilised ligand; 1 µM): 100%
CC1CCCN1c1nccc(-c2cnn3ncccc23)n1 (stereo not drawn) — remaining binding (binding; 1 µM): 100%
O=C(NCC1CCOCC1)c1n[nH]cc1NC(=O)c1c(F)cccc1F — remaining binding (binding, competition with immobilised ligand; 1 µM): 60%
F[C@@H]1CCN(c2nccc(-c3cnn4ncccc34)n2)C1 — remaining binding (binding; 1 µM): 100%
FC(F)(F)Oc1cccc(-c2cnc3ccc(-c4ccncc4)nn23)c1 — remaining binding (cell-free assay, competition with immobilised ligand; 5 µM): 43%
C[C@@H](c1cccc(C#N)c1)n1cc(Cl)cc(C(N)=O)c1=N — remaining binding (cell-free assay, competition with immobilised ligand; 1 µM): 96%
